Source: ChEMBL document CHEMBL4406794, “N-(7-Cyano-6-(4-fluoro-3-(2-(3-(trifluoromethyl)phenyl)acetamido)phenoxy)benzo[d]thiazol-2-yl)cyclopropanecarboxamide (TAK-632) Analogues as Novel Necroptosis Inhibitors by Targeting Receptor-Interacting Protein Kinase 3 (RIPK3): Synthesis, Structure-Activity Relationships, and in Vivo Efficacy” (J Med Chem, 2019)

What was measured:
[1] = biological target: Epidermal growth factor receptor (Homo sapiens) (UniProt P00533); assay: Inhibition of wild-type human partial length EGFR (R669 to V1011 residues) expressed in bacterial expression system assessed as enzyme remaining activity at 1000 nM by Kinomescan method relative to control
Summary of the method: (§1)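 KINOMEscan binding competition. […] Incubation was 1 h at room temperature with shaking, then bead wash and elution with 0.5 μM nonbiotinylated ligand for 30 min. Eluted kinase was quantified by qPCR. Compound was diluted from 40× DMSO stocks to 1000 nM final.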

[2] = test system: Epidermal growth factor receptor (Homo sapiens), P00533 [L858R]; assay: Inhibition of wild-type human partial length EGFR L858R mutant (R669 to V1011 residues) expressed in bacterial expression system assessed as enzyme remaining activity at 1000 nM by Kinomescan method relative to control; summary of the method: as §1
[3] = biological target: Glycogen synthase kinase-3 beta (Homo sapiens) (UniProt P49841); assay: Inhibition of wild-type human full length GSK3B (M1 to T433 residues) expressed in mammalian expression system assessed as enzyme remaining activity at 1000 nM by Kinomescan method relative to control
Chain of Glycogen synthase kinase-3 beta (Homo sapiens) (P49841 whole entry, looked up, the tested form may be a part): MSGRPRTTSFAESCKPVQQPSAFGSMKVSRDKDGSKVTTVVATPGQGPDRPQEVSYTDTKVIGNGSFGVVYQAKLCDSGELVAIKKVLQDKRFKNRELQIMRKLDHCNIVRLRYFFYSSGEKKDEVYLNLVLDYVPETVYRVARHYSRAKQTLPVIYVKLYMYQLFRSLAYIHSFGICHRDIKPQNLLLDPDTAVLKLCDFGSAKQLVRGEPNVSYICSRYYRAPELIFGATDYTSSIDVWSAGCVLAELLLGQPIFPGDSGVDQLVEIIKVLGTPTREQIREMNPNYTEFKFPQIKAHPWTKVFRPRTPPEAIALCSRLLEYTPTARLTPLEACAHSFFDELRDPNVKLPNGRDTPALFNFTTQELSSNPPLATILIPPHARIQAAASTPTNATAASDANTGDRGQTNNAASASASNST

[4] = Tmax in Sprague-Dawley rat at 5 mg/kg, po by LC-tandem mass spectrometry analysis; type: ADME, organism-based; details: in vivo
Summary of the method: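 Male Sprague-Dawley rats received compound iv (1 mg/kg) or intragastrically (5 mg/kg). The vehicle was 5% DMSO, 10% Tween 80 and 75% saline, at 0.2 or 1 mg/mL. Blood was sampled at several time points and centrifuged at 4 °C. Plasma was stored at -80 °C and analysed by LC/MS/MS. Parameters were derived by noncompartmental analysis of individual animal data.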

HT-29 = assay: Anti-necroptotic activity in human HT-29 cells assessed as inhibition of […]/SM-164/Z-VAD-fmk-induced necroptosis measured after 16 hrs by celltiter-glo luminescent cell viability assay; details: HT-29, 16 h

Structure (SMILES): O=C(Nc1cccc(Br)c1)Nc1cc(Oc2ccc3nc(NC(=O)C4CC4)sc3c2)ccc1F
- Activity [1]: 33%
- Activity [2]: 61%
- Activity [3]: 100%
- Tmax [4]: 8.67 h
- EC50 (HT-29): 440 nM
